Experimental data: PubChem BioAssay
The source made the active and inactive calls.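 Rule for the calls, unless noted: active = visually confirmed hit in the image check and inhibition above 20%; inconclusive = visually confirmed hit but inhibition not above 20%; inactive = no visual hit in the image check.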

Columns and labels:
[1] = inhibitors of TNFa-induced NFkB p65 translocation, primary screen, imaging, HUVEC, MLSMR starter and 10KST1 sets (AID 438;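 active = inhibition above 20% together with a positive visual image hit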;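 note: compound added about 3h40 before a 20 min TNFalpha stimulation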;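 for inhibition: signal is the nuclear over cytoplasmic p65 intensity ratio per well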); conditions: HUVEC TNFa-induced p65 nuclear translocation; cell count: measured here: nuclei count (cytotoxicity indicator), at 2.08 µM; inhibition: at 2 µM, stronger effect = higher value, 0% TNFa-plus-vehicle, 100% no-TNFa wells
[2] = inhibitors of E-selectin induction by TNFa, primary screen, imaging, HUVEC, immunofluorescence, MLSMR starter and 10KST1 sets (AID 487); conditions: HUVEC TNFalpha-induced E-selectin immunofluorescence imaging, at 2 µM; inhibition: stronger effect = higher value; nuclei count: measured here: cell number, toxicity;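 for inhibition: signal is fraction of cell area covered by stained E-selectin grains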;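 for nuclei count: 100% = median nuclei count of all wells on the same plate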
[3] = DUSP6 inhibitors restoring Erk phosphorylation by chemical complementation, primary imaging in DUSP6-transfected HeLa (AID 609;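 active = compounds giving at least 50% inhibition in the cell-based MKP-3 phosphatase rescue imaging test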;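 for inhibition: phospho-Erk level distribution per well compared with pooled transfected vehicle control wells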); conditions: HeLa MKP-3 transfected, phospho-Erk imaging KS statistic, at 10 µM, cells stimulated with TPA for 15 min
[4] = target: Dual specificity protein phosphatase 6 (Homo sapiens) (UniProt Q16828); assay: as above; conditions: HeLa MKP-3 transfected, phospho-Erk imaging KS statistic; at 10 µM; stronger effect = higher value; cells stimulated with TPA for 15 min
Dual specificity protein phosphatase 6 (Homo sapiens), sequence (Q16828 whole entry, looked up): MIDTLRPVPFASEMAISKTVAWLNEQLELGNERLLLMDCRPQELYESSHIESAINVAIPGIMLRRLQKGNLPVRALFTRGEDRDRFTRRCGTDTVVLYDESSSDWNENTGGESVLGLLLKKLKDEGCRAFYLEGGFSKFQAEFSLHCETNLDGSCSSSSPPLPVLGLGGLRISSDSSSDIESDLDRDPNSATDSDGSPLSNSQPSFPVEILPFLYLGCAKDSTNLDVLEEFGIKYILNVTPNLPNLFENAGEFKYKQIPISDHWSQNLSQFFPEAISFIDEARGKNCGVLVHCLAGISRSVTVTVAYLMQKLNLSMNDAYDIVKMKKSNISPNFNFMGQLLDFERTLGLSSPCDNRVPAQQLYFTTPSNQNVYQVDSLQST

[5] = target: Voltage-gated potassium channel subunit beta-2 (Rattus norvegicus) (UniProt P62483); assay: KvBeta enzyme negative modulators, primary screen, biochemical, NADPH fluorescence (AID 622;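 active = fluorescence slope higher than the sample average by over 3 SD, cut at about -0.22 in these data, passing the limit was not always enough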;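 note: slope of raw intensity against log time taken from 70 to 1610 s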); conditions: recombinant KvBeta, 4-cyanobenzaldehyde reduction, at 10 µM, stronger effect = higher value
Voltage-gated potassium channel subunit beta-2 (Rattus norvegicus), sequence (P62483 whole entry, looked up): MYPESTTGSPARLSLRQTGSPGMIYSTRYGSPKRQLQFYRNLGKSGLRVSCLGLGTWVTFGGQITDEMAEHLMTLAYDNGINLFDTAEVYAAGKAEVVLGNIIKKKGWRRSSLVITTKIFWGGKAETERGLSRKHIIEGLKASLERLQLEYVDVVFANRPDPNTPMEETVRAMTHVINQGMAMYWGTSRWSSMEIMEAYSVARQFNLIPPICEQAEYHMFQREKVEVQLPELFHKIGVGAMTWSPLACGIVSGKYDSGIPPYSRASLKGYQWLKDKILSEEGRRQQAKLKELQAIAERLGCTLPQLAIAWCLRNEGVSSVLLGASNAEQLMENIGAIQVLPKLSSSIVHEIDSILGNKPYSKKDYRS

[6] = target: Voltage-gated potassium channel subunit beta-2 (Rattus norvegicus) (UniProt P62483); assay: KvBeta positive modulators, primary screen, biochemical, NADPH fluorescence (AID 623;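 active = NADPH fluorescence slope more negative than the mean of all samples by about 3 SD, 99.7% confidence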;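 note: fluorescence intensity change per second fitted from 20 to 320 s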); conditions: Recombinant KvBeta, NADPH fluorescence decrease slope, 10 min; at 10 µM; stronger effect = lower value
[7] = target: Alpha-2C adrenergic receptor (Homo sapiens) (UniProt P18825); assay: modulators of alpha2C/GIRK thallium flux, primary screen, cell-based, HEK293 alpha2C/GIRK1/2 (AID 624;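 active = fluorescence slope after compound addition differing from the mean of all screened samples at 99.7% confidence, in either direction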;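 note: slope of fluorescence ratio to pre-addition baseline per second over 15 to 24 s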); conditions: thallium flux BTC fluorescence, at 10 µM, actives lie on both sides
Alpha-2C adrenergic receptor (Homo sapiens), sequence (P18825 whole entry, looked up): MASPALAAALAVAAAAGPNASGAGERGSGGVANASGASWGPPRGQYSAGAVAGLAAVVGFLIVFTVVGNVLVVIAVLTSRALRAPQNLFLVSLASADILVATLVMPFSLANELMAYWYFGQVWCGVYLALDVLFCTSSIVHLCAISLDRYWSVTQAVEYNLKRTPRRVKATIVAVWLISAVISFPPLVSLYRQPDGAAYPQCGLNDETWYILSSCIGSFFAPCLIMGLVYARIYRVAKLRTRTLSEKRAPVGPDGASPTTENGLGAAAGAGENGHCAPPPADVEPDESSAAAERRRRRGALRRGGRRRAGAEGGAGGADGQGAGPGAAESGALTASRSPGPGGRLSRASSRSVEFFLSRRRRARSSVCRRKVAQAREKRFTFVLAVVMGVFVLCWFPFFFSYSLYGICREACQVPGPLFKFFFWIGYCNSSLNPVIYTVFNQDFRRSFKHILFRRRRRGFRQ

[8] = inhibitors of larval lipid processing in zebrafish, primary screen, whole organism, PED6 fluorescence, gall bladder and intestine (AID 686;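 active = a full or partial loss of lipid-probe fluorescence in the fish gall bladder, intestine or both, judged by eye; inactive = no fluorescence loss, or compound toxic to the fish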;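 note: larvae 5 to 7 days old with five fish per well; signal comes from phospholipase A2 cleavage of quenched PED6 carried via bile; overnight exposure to compound and PED6 before scoring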); conditions: Zebrafish larvae PED6 lipid processing, fluorescence scoring; screened at 20 µM (by protocol)
Summary of the method: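 Also added: quenched phospholipase substrate PED6, 100 nM final, ingested by larvae; System: zebrafish larvae, 5-7 d; Quantity: 5 larvae per well; Compound: 20 µM single dose; Schedule: overnight compound and PED6 incubation; Read-out: visual per-well fluorescence inhibition score; Measured by: By-eye fluorescence microscopy; Medium: E3.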

[9] = inhibitors of Chlamydomonas gravitaxis, primary screen, whole organism, Chlamydomonas reinhardtii, WT vs cilia-less mutant, absorbance, 96-well (AID 463189;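 active = inhibition at or above 50% relative to wild type and mutant plate controls; inactive = inhibition below 50%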;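 note: 0% = wild type cc124 cells in DMSO and 100% = ciliumless bld1 mutant cells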); conditions: OD600 absorbance, 2 days, at 10 µM, stronger effect = higher value
[10] = measured here: cell density z-score
[11] = measured here: nuclear c-Myc green intensity z-score
[12] = measured here: nuclear pErk red intensity z-score, stronger effect = higher value

| SMILES | cell count [1] | inhibition [1] | inhibition [2] | nuclei count [2] [%] | z-score [3, 10] | z-score [3, 11] | z-score [3, 12] | inhibition [4] | fluorescence slope [5] | NADPH fluorescence slope [6] | slope [7] | outcome [8] | inhibition [9] |
| --- | --- | --- | --- | --- | --- | --- | --- | --- | --- | --- | --- | --- | --- |
| Cc1cc(OCCN2CCOCC2)nc2ccccc12 | 358 | -29.5% (inactive) | -231% (inactive) | 135 | 0.234 | -1.97 | -1.2 | -10.5% (inactive) | -0.431 (inactive) | -9.4e-05 (inactive) | 0.00613 (inactive) | inactive | 22.7% (inactive) |
| N#Cc1nc(-c2ccc(Cl)cc2)oc1N1CCCCC1 | 424 | -5.8% (inactive) | -41.2% (inactive) | 138 | -0.0904 | -0.228 | 0.966 | 9.61% (inactive) | -0.394 (inactive) | -1.7e-05 (inactive) | 0.00666 (inactive) | inactive | 20% (inactive) |
| COC(=O)C(NC(C)=O)(Nc1ccc(Br)cc1)C(=O)OC | 485 | -1.7% (inactive) | -127% (inactive) | 153 | 0.275 | 0.746 | -1.04 | 18.2% (inactive) | -0.537 (inactive) | -1.5e-05 (inactive) | 0.00456 (inactive) | inactive | -10.2% (inactive) |
| CCc1c(C)c(C#N)c2nc3ccccc3n2c1-n1nc(C)cc1C | 609 | -2.3% (inactive) | -51.2% (inactive) | 140 | -0.4 | 1.4 | -0.335 | 7.93% (inactive) | -0.352 (inactive) | -7.9e-05 (inactive) | 0.00552 (inactive) | inactive | -13.6% (inactive) |
| Cn1cc(Br)cc2nc(C(F)(F)F)nc1-2 | 534 | -11.2% (inactive) | -143% (inactive) | 133 | 0.955 | -1.14 | -0.53 | 29.7% (inactive) | -0.532 (inactive) | -2.5e-05 (inactive) | 0.00656 (inactive) | inactive | 20% (inactive) |
| COc1cccc(N2CCN(C3CC(=O)N(c4cccc(Cl)c4)C3=O)CC2)c1 (stereo not given) | 325 | -2.2% (inactive) | -62.9% (inactive) | 80.7 | -0.898 | 1.47 | -0.427 | 3.42% (inactive) | -0.43 (inactive) | -0.00011 (inactive) | 0.00471 (inactive) | inactive | -11.3% (inactive) |
| Oc1ccc2c(c1)C1CCCC1(N1CCOCC1)O2 (stereo not given) | 414 | 0.7% (inactive) | -83.5% (inactive) | 128 | 0.996 | -0.205 | -1.79 | 3.42% (inactive) | -0.458 (inactive) | -0.000124 (inactive) | 0.005 (inactive) | inactive | -3.55% (inactive) |
| COc1ccc(OC)c(C2/C(=C(/O)c3ccc(C)cc3)C(=O)C(=O)N2Cc2ccco2)c1 (stereo not given) | 561 | -1.8% (inactive) | -18.5% (inactive) | 143 | 1.28 | 0.438 | 0.373 | -7.86% (inactive) | -0.568 (inactive) | -1.3e-05 (inactive) | 0.00557 (inactive) | inactive | -7.49% (inactive) |
| COC(=O)c1cc(Br)c(=O)n(Cc2ccc3c(c2)OCO3)c1 | 533 | 2.2% (inactive) | -141% (inactive) | 135 | 0.138 | 0.394 | 1.32 | -14% (inactive) | -0.501 (inactive) | -4.4e-05 (inactive) | 0.00422 (inactive) | inactive | 110% (active) |
| CC1(C)Cc2c(C#N)c(NCc3ccco3)nc(-c3ccco3)c2CO1 | 598 | 3.9% (inactive) | -12.9% (inactive) | 178 | 0.978 | -1.81 | 0.89 | -6.86% (inactive) | -0.29 (inactive) | -9.7e-06 (inactive) | 0.00397 (inactive) | active; weak signal in gallbladder and intestine | 53.9% (active) |
